From ChEMBL document CHEMBL1156768, “The structure-activity relationship of the antimalarial ozonide arterolane (OZ277)” (J Med Chem, 2010)
≈ marks a conversion by molar mass, not a printed value.

Experiments:
[1] = tested on: Plasmodium berghei; test: Antiplasmodial activity against Plasmodium berghei infected in NMRI mice (Mus musculus) assessed as reduction of parasitaemia level at 10 mg/kg, perorally administered 1 day after post-infection measured after 3 days post-infection; type: functional; design: scale not given: the % may be the effect or the level left; conditions: route oral
Summary of the method: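 Groups of five NMRI mice infected with P. berghei received a single oral dose on day 1 postinfection. Read-out was percent reduction in parasitemia on day 3 postinfection. Individual measurements differed by less than 10%.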

[2] = tested on: Plasmodium falciparum; test: Antimalarial activity against chloroquine-resistant Plasmodium falciparum K1 infected in human A+ erythrocytes assessed as [3H]hypoxanthine incorporation by semiautomated micro dilution assay; type: functional, organism-based
[3] = tested on: Plasmodium falciparum; test: Antimalarial activity against chloroquine-sensitive Plasmodium falciparum NF54 infected in human A+ erythrocytes assessed as [3H]hypoxanthine incorporation by semi-automated micro dilution assay; type: functional, organism-based
[4] = tested on: Plasmodium berghei; test: Antiplasmodial activity against Plasmodium berghei infected in NMRI mice (Mus musculus) assessed as curing of parasitaemia at 3 mg/kg, perorally daily once for 3 consecutive days measured after 30 days post-infection; type: functional; conditions: route oral
Summary of the method: (§1)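 P. berghei-infected NMRI mice, in groups of five, were dosed orally at 3 mg/kg on days +1, +2 and +3 postinfection. Parasitemia reduction, survival time and cure were scored.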

[5] = Half life in Sprague-Dawley rat at 2.5 to 3.5 mg/kg, iv; type: ADME, organism-based; design: dose 2.5-3.5 mg/kg, route intravenous; conditions: in vivo
Summary of the method: (§2)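 Rats received an IV infusion over 5-10 min through a jugular cannula at 2.5-3.5 mg/kg, in DMSO/aqueous buffer or propylene glycol/ethanol/water. Oral gavage used aqueous suspensions in HPMC or CMC with 0.4% Tween 80 and 0.5% benzyl alcohol. Carotid blood was sampled, and plasma was acetonitrile-precipitated and measured by LC/MS against plasma calibration standards. Values are averages of 2-3 determinations.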

[6] = Oral bioavailability in Sprague-Dawley rat; type: ADME, organism-based; conditions: in vivo; summary of the method: as §2
[7] = tested on: Plasmodium berghei; test: Antiplasmodial activity against Plasmodium berghei infected in NMRI mice (Mus musculus) assessed as mice (Mus musculus) survival days at 3 mg/kg, perorally daily once for 3 consecutive days measured after 4 days post-infection; type: functional; conditions: route oral; summary of the method: as §1
[8] = tested on: Plasmodium berghei; test: Antiplasmodial activity against Plasmodium berghei infected in NMRI mice (Mus musculus) assessed as reduction of parasitaemia level at 3 mg/kg, perorally daily once for 3 consecutive days measured after 4 days post-infection; type: functional; design: scale not given: the % may be the effect or the level left; conditions: route oral; summary of the method: as §1
[9] = Volume of distribution in Sprague-Dawley rat at 2.5 to 3.5 mg/kg, iv; type: ADME, organism-based; design: dose 2.5-3.5 mg/kg, route intravenous; conditions: in vivo; summary of the method: as §2
[10] = Plasma clearance in Sprague-Dawley rat at 2.5 to 3.5 mg/kg, iv; type: ADME, organism-based; design: dose 2.5-3.5 mg/kg, route intravenous; summary of the method: as §2
[11] = Blood clearance in Sprague-Dawley rat at 2.5 to 3.5 mg/kg, iv; type: ADME, organism-based; design: dose 2.5-3.5 mg/kg, route intravenous; conditions: whole blood; summary of the method: as §2

| SMILES | Activity [1] | IC50 [2] | IC50 [3] | Activity [4] | half-life [5] | bioavailability [6] | Survival [7] | Activity [8] | Vd [9] | clearance [10] | clearance [11] |
| --- | --- | --- | --- | --- | --- | --- | --- | --- | --- | --- | --- |
| O=C(O)C[C@H]1CC[C@]2(CC1)OO[C@]1(O2)C2CC3CC(C2)CC1C3 | 95% | 34 ng/mL (≈ 105 nM) | 45 ng/mL (≈ 140 nM) |  |  |  |  |  |  |  |  |
| Cc1ccc(S(=O)(=O)O)cc1.NCCNC(=O)C[C@H]1CC[C@]2(CC1)OO[C@]1(O2)C2CC3CC(C2)CC1C3 | 99.9% |  |  |  |  |  |  |  |  |  |  |
| CC(C)(N)CNC(=O)NC[C@H]1CC[C@]2(CC1)OO[C@]1(O2)C2CC3CC(C2)CC1C3.Cc1ccc(S(=O)(=O)O)cc1 | 97% | 3.2 ng/mL | 3.5 ng/mL |  |  |  |  |  |  |  |  |
| CC(C)(N)Cn1nnnc1C[C@H]1CC[C@]2(CC1)OO[C@]1(O2)C2CC3CC(C2)CC1C3 | 98% | 2.3 ng/mL (≈ 5.51 nM) | 1.5 ng/mL (≈ 3.59 nM) |  |  |  |  |  |  |  |  |
| Cc1ccc(S(=O)(=O)O)cc1.NC1(CNC(=O)C[C@H]2CC[C@]3(CC2)OO[C@]2(O3)C3CC4CC(C3)CC2C4)CC1 | 99.9% | 0.4 ng/mL | 0.52 ng/mL |  |  |  |  |  |  |  |  |
| CC(C)(CN)CNC(=O)C[C@H]1CC[C@]2(CC1)OO[C@]1(O2)C2CC3CC(C2)CC1C3.CS(=O)(=O)O | 99.9% | 0.46 ng/mL | 0.49 ng/mL |  |  |  |  |  |  |  |  |
| CC(C)(N)CNC(=O)N[C@H]1CC[C@]2(CC1)OO[C@]1(O2)C2CC3CC(C2)CC1C3.Cc1ccc(S(=O)(=O)O)cc1 | 63% | 8.4 ng/mL | 6.2 ng/mL |  |  |  |  |  |  |  |  |
| O=C(C[C@H]1CC[C@]2(CC1)OO[C@]1(O2)C2CC3CC(C2)CC1C3)N1CCN(CCO)CC1 | 96% | 1 ng/mL (≈ 2.3 nM) | 0.9 ng/mL (≈ 2.07 nM) |  |  |  |  |  |  |  |  |
| CC(C)(N)CNC(=O)[C@H]1CC[C@@]2(CC1)OO[C@@]1(O2)C2CC3CC(C2)CC1C3.Cc1ccc(S(=O)(=O)O)cc1 | 84% | 1.4 ng/mL | 0.74 ng/mL |  |  |  |  |  |  |  |  |
| NC(=O)CNC(=O)C[C@H]1CC[C@]2(CC1)OO[C@]1(O2)C2CC3CC(C2)CC1C3 | 99.6% | 3.9 ng/mL (≈ 10.3 nM) | 3.6 ng/mL (≈ 9.51 nM) |  |  |  |  |  |  |  |  |
| CC(C)(N)CNC(=O)CC[C@H]1CC[C@]2(CC1)OO[C@]1(O2)C2CC3CC(C2)CC1C3.Cc1ccc(S(=O)(=O)O)cc1 | >99.9% | 0.55 ng/mL | 0.82 ng/mL | 0% | 1 h | 32% | 24.4 days | >99.9% | 12 L/kg | 134 mL/min/kg |  |
| CS(=O)(=O)N1CCN(C(=O)C[C@H]2CC[C@]3(CC2)OO[C@]2(O3)C3CC4CC(C3)CC2C4)CC1 | <40% |  |  |  |  |  |  |  |  |  |  |
| Cc1ccc(S(=O)(=O)O)cc1.O=C(C[C@H]1CC[C@]2(CC1)OO[C@]1(O2)C2CC3CC(C2)CC1C3)N1CCNCC1 | >99.9% | 0.21 ng/mL | 0.24 ng/mL | 0% | 1.7 h | 37% |  | >99.9% | 25 L/kg | 168 mL/min/kg | 56.3 mL/min/kg |
| NC(=O)C1CCN(C(=O)C[C@H]2CC[C@]3(CC2)OO[C@]2(O3)C3CC4CC(C3)CC2C4)CC1 | 86% |  | 1.7 ng/mL (≈ 3.93 nM) |  |  |  |  |  |  |  |  |
| CC(C)(N)CNC(=O)OC[C@H]1CC[C@]2(CC1)OO[C@]1(O2)C2CC3CC(C2)CC1C3.Cc1ccc(S(=O)(=O)O)cc1 | >99.9% | 0.22 ng/mL | 0.36 ng/mL | 0% |  |  | 9.8 days | >99.9% |  |  |  |
| O=CN1CCN(C(=O)C[C@H]2CC[C@]3(CC2)OO[C@]2(O3)C3CC4CC(C3)CC2C4)CC1 | 99.8% | 0.39 ng/mL (≈ 0.932 nM) | 0.63 ng/mL (≈ 1.51 nM) |  |  |  |  |  |  |  |  |
| CC(C)(N)CNC(=O)C[C@H]1CC[C@@]2(CC1)OO[C@@]1(O2)C2CC3CC(C2)CC1C3.Cc1ccc(S(=O)(=O)O)cc1 | 96% | 1.7 ng/mL | 1.5 ng/mL |  | 0.617 h | 15% |  |  | 16 L/kg | 298 mL/min/kg |  |
